Test results taken from ChEMBL document CHEMBL1129987, “Structure-based design of nonpeptidic HIV protease inhibitors: the sulfonamide-substituted cyclooctylpyramones” (J Med Chem, 1997).

What was measured:
[1] = Oral bioavailability in rat (Sprague-Dawley) (male) (dose 5.1 mg/kg p.o.); format: ADME, organism-based; conditions: in vivo
[2] = Maximum concentration was measured after peroral administration of 5.1 mg/kg of drug in male Dawley rats; format: ADME, organism-based; parameters: dose 5.1 mg/kg, route oral; conditions: Sprague-Dawley, rat, in vivo, po
[3] = Apparent volume of distribution was obtained after intravenous administration of 4.9 mg/kg of drug in male Beagle dogs; format: ADME, organism-based, Canis lupus familiaris; parameters: dose 4.9 mg/kg, route intravenous; conditions: dog, in vivo, read-out: Vss
[4] = test system: Human immunodeficiency virus 1; experiment: Antiviral activity in HIV-1 infected H9 cells; format: functional; conditions: Human immunodeficiency virus 1, H9; read-out: ED50 (the source's name)
Procedure, shortened: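 H9 cells infected with HIV-1 IIIB at MOI about 0.005, spun down (200g, 10 min), resuspended at 8 × 10^5 cells/mL in RPMI Complete and mixed with compound; final DMSO 0.1%, triplicate per concentration. After 5 days at 37 °C in 5% CO2, supernatant p24 antigen was measured by ELISA. ED50 is the drug amount that reduces p24 by 50% versus DMSO drug-free controls.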

[5] = Oral bioavailability in dog (Beagle) (male) (dose 10 mg/kg p.o.); format: ADME, organism-based, Canis lupus familiaris; conditions: in vivo
Procedure, shortened: (§1)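 Male beagle dogs received a 10 mg/kg oral dose. tmax is reported as a range. Bioavailability was calculated as %F = (AUCpo/AUCiv) × (doseiv/dosepo) against a separate iv study. Values are mean ± SD, n = 3.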

[6] = Maximum time taken by the drug to reach peak concentration after peroral administration of 10 mg/kg of drug male in male Beagle dogs; format: ADME, organism-based, Canis lupus familiaris; parameters: dose 10 mg/kg, route oral; conditions: dog, in vivo, po; procedure, shortened: as §1
[7] = Total plasma clearance value was obtained after intravenous administration of 4.9 mg/kg of drug in male Beagle dogs; format: ADME, organism-based, Canis lupus familiaris; parameters: dose 4.9 mg/kg, route intravenous; conditions: dog
[8] = Median cell culture toxic dose was evaluated against H9 cell line; format: ADME, cell-based; conditions: human, H9 cells; read-out: CCTD50
[9] = Maximum time taken by the drug to reach peak concentration after peroral administration of 5.1 mg/kg of drug male in Dawley rats; format: ADME, organism-based; parameters: dose 5.1 mg/kg, route oral; conditions: Sprague-Dawley, rat, in vivo, po
[10] = Total plasma clearance value was obtained after intravenous administration of 2.5 mg/kg of drug in male Dawley rats; format: ADME, organism-based; parameters: dose 2.5 mg/kg, route intravenous; conditions: Sprague-Dawley, rat
[11] = Half-life was measured after intravenous administration of 2.5 mg/kg of drug in male Dawley rats; format: ADME, organism-based; parameters: dose 2.5 mg/kg, route intravenous; conditions: Sprague-Dawley, rat, in vivo
[12] = Half-life was measured after intravenous administration of 4.9 mg/kg of drug in male Beagle dogs; format: ADME, organism-based, Canis lupus familiaris; parameters: dose 4.9 mg/kg, route intravenous; conditions: dog, in vivo
[13] = (§2) Apparent volume of distribution was obtained after intravenous administration of 2.8 mg/kg of drug in male Dawley rats; format: ADME, organism-based; parameters: dose 2.8 mg/kg, route intravenous; conditions: male, Sprague-Dawley, rat, in vivo, read-out: Vss
[14] = molecular target: Human immunodeficiency virus type 1 protease (Human immunodeficiency virus 1, UniProt Q72874); experiment: Binding affinity against HIV-1 protease
[15] = Maximum time taken by the drug to reach peak concentration after peroral administration of 5.1 mg/kg of drug in male Dawley rats; format: ADME, organism-based; parameters: dose 5.1 mg/kg, route oral; conditions: Sprague-Dawley, rat, in vivo, po
[16] = (§3) Half-life was measured after intravenous administration of […] mg/kg of drug in male Dawley rats; format: ADME, organism-based; conditions: male, Sprague-Dawley, rat, in vivo, 2.8 mg/kg
[17] = (§4) Total plasma clearance value was obtained after intravenous administration of […] mg/kg of drug in male Dawley rats; format: ADME, organism-based; conditions: male, Sprague-Dawley, rat, plasma, 2.8 mg/kg
Rattus norvegicus [18] = experiment: as §2; format: ADME, organism-based; parameters: dose 2.8 mg/kg, route intravenous; conditions: in vivo
[19] = Oral bioavailability in rat (Sprague-Dawley) (male) (dose 5.2 mg/kg p.o.); format: ADME, organism-based; conditions: in vivo
[20] = Maximum time taken by the drug to reach peak concentration after peroral administration of 5.2 mg/kg of drug in male Dawley rats; format: ADME, organism-based; parameters: dose 5.2 mg/kg, route oral; conditions: Sprague-Dawley, rat, in vivo, po
Rattus norvegicus [21] = experiment: as §3; format: ADME, organism-based; conditions: in vivo, 2.8 mg/kg
Rattus norvegicus [22] = experiment: as §4; format: ADME, organism-based; conditions: in vivo, 2.8 mg/kg
[23] = Maximum concentration was measured after peroral administration of 5.2 mg/kg of drug in male Dawley rats; format: ADME, organism-based; parameters: dose 5.2 mg/kg, route oral; conditions: Sprague-Dawley, rat, in vivo, po
[24] = Half-life was measured after intravenous administration of 2.6 mg/kg of drug in male Dawley rats; format: ADME, organism-based; parameters: dose 2.6 mg/kg, route intravenous; conditions: Sprague-Dawley, rat, in vivo
[25] = Total plasma clearance value was obtained after intravenous administration of 2.6 mg/kg of drug in male Dawley rats; format: ADME, organism-based; parameters: dose 2.6 mg/kg, route intravenous; conditions: Sprague-Dawley, rat
[26] = Apparent volume of distribution was obtained after intravenous administration of 2.6 mg/kg of drug in male Dawley rats; format: ADME, organism-based; parameters: dose 2.6 mg/kg, route intravenous; conditions: Sprague-Dawley, rat, in vivo, read-out: Vss
[27] = Maximum time taken by the drug to reach peak concentration after peroral administration of 5.0 mg/kg of drug in male Dawley rats; format: ADME, organism-based; parameters: dose 5 mg/kg, route oral; conditions: Sprague-Dawley, rat, in vivo, po
[28] = Oral bioavailability in rat (Sprague-Dawley) (male) (dose 5 mg/kg); format: ADME, organism-based; conditions: in vivo
[29] = Maximum concentration was measured after peroral administration of 5.0 mg/kg of drug in male Dawley rats; format: ADME, organism-based; parameters: dose 5 mg/kg, route oral; conditions: Sprague-Dawley, rat, in vivo, po
[30] = Half-life was measured after intravenous administration of 2.7 mg/kg of drug in male Dawley rats; format: ADME, organism-based; parameters: dose 2.7 mg/kg, route intravenous; conditions: Sprague-Dawley, rat, in vivo
[31] = Half-life was measured after intravenous administration of 1.8 mg/kg of drug in male Beagle dogs; format: ADME, organism-based, Canis lupus familiaris; parameters: dose 1.8 mg/kg, route intravenous; conditions: dog, in vivo
[32] = Apparent volume of distribution was obtained after intravenous administration of 2.7 mg/kg of drug in male Dawley rats; format: ADME, organism-based; parameters: dose 2.7 mg/kg, route intravenous; conditions: Sprague-Dawley, rat, in vivo, read-out: Vss
[33] = Maximum concentration was measured after peroral administration of 10 mg/kg of drug in male Beagle dogs; format: ADME, organism-based, Canis lupus familiaris; parameters: dose 10 mg/kg, route oral; conditions: dog, in vivo, po; procedure, shortened: as §1
[34] = Total plasma clearance value was obtained after intravenous administration of 1.8 mg/kg of drug in male Beagle dogs; format: ADME, organism-based, Canis lupus familiaris; parameters: dose 1.8 mg/kg, route intravenous; conditions: dog
[35] = Apparent volume of distribution was obtained after intravenous administration of 1.8 mg/kg of drug in male Beagle dogs; format: ADME, organism-based, Canis lupus familiaris; parameters: dose 1.8 mg/kg, route intravenous; conditions: dog, in vivo, read-out: Vss
[36] = Total plasma clearance value was obtained after intravenous administration of 2.7 mg/kg of drug in male Dawley rats; format: ADME, organism-based; parameters: dose 2.7 mg/kg, route intravenous; conditions: Sprague-Dawley, rat
[37] = Maximum time taken by the drug to reach peak concentration after peroral administration of 5.2 mg/kg of drug male in Dawley rats; format: ADME, organism-based; parameters: dose 5.2 mg/kg, route oral; conditions: Sprague-Dawley, rat, in vivo, po
[38] = Total plasma clearance value was obtained after intravenous administration of 5.1 mg/kg of drug in male Dawley rats; format: ADME, organism-based; parameters: dose 5.1 mg/kg, route intravenous; conditions: Sprague-Dawley, rat
[39] = Apparent volume of distribution was obtained after intravenous administration of 5.1 mg/kg of drug in male Dawley rats; format: ADME, organism-based; parameters: dose 5.1 mg/kg, route intravenous; conditions: Sprague-Dawley, rat, in vivo, read-out: Vss
[40] = Half-life was measured after intravenous administration of 5.1 mg/kg of drug in male Dawley rats; format: ADME, organism-based; parameters: dose 5.1 mg/kg, route intravenous; conditions: Sprague-Dawley, rat, in vivo

Row | Structure (SMILES) | bioavailability [1] | Cmax [2] | EC50 [4] | bioavailability [5] | Tmax [6] | Ki [14] | bioavailability [19] | Cmax [23] | Tmax [27] | bioavailability [28] | Cmax [29] | CC50 [8] | further results
1 | N#Cc1ccc(S(=O)(=O)Nc2cccc(C(c3c(O)c4c(oc3=O)CCCCCC4)C3CC3)c2)cc1 (stereo unspecified) | 42% | 24 µM | 1300 nM | 77% | 30 min | – | – | – | – | – | – | 90000 nM | Vd [3]: 0.085 L/kg; clearance [7]: 0.733 mL/min/kg; Tmax [9]: 15 min; clearance [10]: 1.25 mL/min/kg; half-life [11]: 180 min; half-life [12]: 378 min
2 | O=c1c2c(oc(O)c1[C@H](c1cccc(NS(=O)(=O)c3ccc(F)cc3)c1)C1CC1)CCCCCC2 | 58% | 10 µM | 800 nM | – | – | 1.4 nM | – | – | – | – | – | > 30000 nM | Vd [13]: 0.13 L/kg; Tmax [15]: 15 min; half-life [16]: 132 min; clearance [17]: 1.92 mL/min/kg
3 | O=c1c2c(oc(O)c1[C@@H](c1cccc(NS(=O)(=O)c3ccc(F)cc3)c1)C1CC1)CCCCCC2 | – | – | > 10000 nM | – | – | 2.1 nM | 53% | 24 µM | – | – | – | > 30000 nM | Vss (Rattus norvegicus [18]): 0.15 L/kg; Tmax [20]: 15 min; T1/2 (Rattus norvegicus [21]): 360 min; CL (Rattus norvegicus [22]): 0.067 mL/min/kg
4 | N#Cc1ccc(S(=O)(=O)Nc2cccc([C@@H](c3c(O)oc4c(c3=O)CCCCCC4)C3CC3)c2)cc1 | – | – | 1200 nM | – | – | – | – | – | 30 min | 42% | 19 µM | > 30000 nM | clearance [38]: 0.817 mL/min/kg; Vd [39]: 0.12 L/kg; half-life [40]: 372 min

Now from value to molecule, other results behind:

Row | bioavailability [1] | Cmax [2] | EC50 [4] | bioavailability [5] | Tmax [6] | Ki [14] | bioavailability [19] | Cmax [23] | Tmax [27] | bioavailability [28] | Cmax [29] | Structure (SMILES) | CC50 [8] | further results
5 | – | – | 8300 nM | – | – | – | – | – | 15 min | 31% | 13 µM | N#Cc1ccc(S(=O)(=O)Nc2cccc([C@H](c3c(O)oc4c(c3=O)CCCCCC4)C3CC3)c2)cc1 | > 30000 nM | half-life [24]: 450 min; clearance [25]: 0.933 mL/min/kg; Vd [26]: 0.15 L/kg
6 | – | – | 2000 nM | 107% | 30 min | 3.1 nM | 50% | 31 µM | – | – | – | O=c1c2c(oc(O)c1C(c1cccc(NS(=O)(=O)c3ccc(F)cc3)c1)C1CC1)CCCCCC2 (stereo unspecified) | 68000 nM | half-life [30]: 372 min; half-life [31]: 34.2 min; Vd [32]: 0.16 L/kg; Cmax [33]: 61 µM; clearance [34]: 3.17 mL/min/kg; Vd [35]: 0.08 L/kg; clearance [36]: 0.717 mL/min/kg; Tmax [37]: 15 min
